Compound activity: PubChem, several laboratories
Shown are actives, neighbours in structure and some others; about 4.2% of the full set was active somewhere.
Rad51 HR inh: blocks human Rad51 in homologous recombination | Q06609 | hRad51 DNA strand exchange, fluorescence dequenching | inhibition, % at 10 µM | 200,000 tested, 0.085% active | AID 1385;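 active means inhibition above 40% at the single screening dose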;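 further: 0% = DMSO control wells and 100% = blanks with heterologous ssDNA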
Target sequence (Q06609 whole entry, looked up): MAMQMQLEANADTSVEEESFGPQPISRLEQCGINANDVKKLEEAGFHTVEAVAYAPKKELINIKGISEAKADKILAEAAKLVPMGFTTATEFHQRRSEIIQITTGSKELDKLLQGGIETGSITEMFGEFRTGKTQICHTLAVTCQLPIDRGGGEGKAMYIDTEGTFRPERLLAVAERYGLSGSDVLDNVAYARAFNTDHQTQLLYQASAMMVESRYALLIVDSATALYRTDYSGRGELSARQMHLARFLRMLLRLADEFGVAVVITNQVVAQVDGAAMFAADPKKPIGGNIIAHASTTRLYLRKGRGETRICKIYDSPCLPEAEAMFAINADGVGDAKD
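System: human Rad51 nucleoprotein filaments preassembled on unlabelled ssDNA. Reagent: labelled 47-mer dsDNA for strand exchange. Schedule: 30-min compound preincubation and 15-min exchange, both room temperature. Measured by: FRET fluorescence dequenching, excitation 485 nm, emission 520 nm. Read-out: Fluorescence-based percent inhibition, control- and blank-normalised. Benchmarks: plate controls and plate blanks.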
Cl transport mod: modulates chloride dependent transport by human KCC2; Q9H2X9; KCC2 cells, thallium flux FluoZin-2 fluorescence; B-score of Tl+ flux slope (higher = more flux/activation; lower = inhibition) at 10 µM; 190,000 tested, 2.2% active;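 active means thallium flux slope and its plate-corrected score both differing from the plate sample mean at a set confidence after two filtering rounds, in either direction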;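 further: slope of fluorescence scaled to starting intensity during 10 to 20 s after thallium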
Autophagy mod: alters autophagy in cells. 190,000 tested, 0.98% active. MEF GFP-LC3 puncta imaging; test concentration mostly 10 µM. AID 463193. calls only at 10 µM (by protocol);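 active means percentage of spot-positive cells more than 3 SD above its plate mean, without a fluorescence outlier flag or 80% toxicity; inconclusive means no clear call, values can overlap the other calls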;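 further: spot-positive cell cutoff set from DMSO-treated cells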
WT yeast gro inh: growth inhibition of WT yeast, mitochondrial fusion screen; inhibition, % at 10 µM; 190,000 tested, 2.1% active; mitochondrial fusion phenotypic screen, WT strain; in the data active means inhibition above about 58%; tested in S. cerevisiae
SKKanGAS inh: SKKanGAS growth inhibition. inhibition, % at 7.5 µM. 300,000 tested, 1.3% active. S. pyogenes SKKanGAS, kanamycin growth, BacTiter-Glo, 6 h;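 active means mean replicate score, as percent of positive control median, at least 50; inconclusive means mean below 50 but one replicate at or above 50; inactive means mean and every replicate below 50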;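 further: strain carries kanamycin resistance gene driven by streptokinase promoter and grows in 40 µg/ml kanamycin; loss of luminescence reflects streptokinase promoter inhibition or plain growth inhibition; 0% = median of DMSO wells and 100% = positive control at its reference dose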
Insulin prom up: MIN6 insulin promoter up-regulation. MIN6 insulin promoter-GFP reporter, high-content imaging; hits give high values. z-score at 5 µM. 190,000 tested, 0.3% active. AID 1625;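 active means z-score above 3 at 5 µM with at least 500 cells counted in the well; inconclusive means wells under 500 cells, flagged as cytotoxic or low count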
Numbers without * were called inactive; i = inactive; ? = inconclusive; . = no result shown; + = active, no number.

SMILES	Rad51 HR inh	Cl transport mod	Autophagy mod	WT yeast gro inh	SKKanGAS inh	Insulin prom up
CN1CCN(C(=S)NC(=O)c2ccccc2Cl)CC1	.	.	.	.	0	.
O=[N+]([O-])c1ccc(/C=N/Nc2nc(N3CCCCC3)nc(N3CCCCC3)n2)cc1	-64	0.13	i	49	0	-0.67
CCOc1ccccc1C(=O)Nc1ccccc1-c1ccccc1	12	-0.79	i	75*	0	-0.36
CCOC(=O)C1(Cc2ccccc2)CCCN(C(=O)c2ccc(-n3ccnc3)cc2)C1 (centres undefined)	.	.	.	.	1	.
COc1ccc(CN(CCC(c2ccc(F)cc2)C2CCOC(C)(C)C2)C(=O)c2ccco2)cc1 (centres undefined)	5	-1	i	55	2	-0.62
Cc1cc(Nc2nc3ccccc3nc2Cl)n(-c2ccccc2C)n1	2	0.47	i	63*	-5	-0.99
CC1CCN(C(=O)COC(=O)C2CCN(S(=O)(=O)c3ccc4c(c3)OCCO4)CC2)CC1	.	.	.	.	4	.
CC(C)(C)C(=O)NC(=S)NNC(=O)c1sc2ccccc2c1Cl	.	48*	i	75*	100*	-0.66
Cc1ccc(-c2nn(CC(=O)NN3CCOCC3)c(=O)c3ccccc23)cc1	15	0.76	.	.	-8	0.18
COc1cc(/C=C2\S/C(=N/S(=O)(=O)c3ccccc3)NC2=O)c([N+](=O)[O-])cc1OC	0	.	i	9	68*	0.16
CCn1c(CC(=O)Nc2ccccc2Cl)nnc1SCC(=O)NC1CCCC1	.	.	.	.	-3	.
N#CC(C#N)=C1C=CC=CN1/C(=C\c1ccco1)C(=O)c1ccccc1	-4	-1.8	i	-21	.	0.46
CCOC(=O)c1c(C)oc2c1c(C(c1cccnc1)N1CCOCC1)c(O)c1ccccc12 (centres undefined)	6	.	i	62*	4	0.96
CC1Cc2ccccc2N1c1ncnc2c1nnn2Cc1ccccc1 (centres undefined)	-2	0.16	i	65*	1	.
CC(CN(C)Cc1ccccc1)OC(=O)c1ccccc1F (centres undefined)	-14	0.92	i	12	4	-0.41
Nn1c(SCC(=O)Nc2ccc3c(c2)OCCO3)nnc1-c1cccnc1	.	.	.	.	5	.
COc1ccc(NCc2nc3ccccc3n2CCOc2ccccc2)cc1	-4	-0.088	i	21	25	0.01
CCOc1cc(/C=N/NC(=O)c2c(-c3ccccc3)noc2C)ccc1O	21	-0.71	i	6	-13	0.9
CC(=O)N1N=C(c2cccc(Cl)c2)OC1c1ccc(C(C)C)cc1 (centres undefined)	-15	0.89	i	78*	14	-0.04
Cc1ccc(-c2nnc(NC(=O)c3ccco3)o2)c(C)c1	.	.	.	.	84*	.
COc1ccc(N2CCN(Cc3nc(N)nc(Nc4ccc(C)c(Cl)c4)n3)CC2)cc1	-9	.	i	50	74*	-4.6
CCN(CC)c1ccc(/C=C(/C#N)c2nc3ccccc3[nH]2)c(OC(C)C)c1	-308	i	+	5	40	.
O=C(CNc1ccc(F)cc1)N/N=C/c1c(O)ccc2ccccc12	.	.	.	.	96*	.
Cc1ccc(C(=O)OC(C)CN2C(C)CCCC2C)cc1 (centres undefined)	.	.	.	.	1	.
Fc1cccc2sc(N3CCCC3)nc12	13	0.21	i	-2	4	0.03
SMILES	Rad51 HR inh	Cl transport mod	Autophagy mod	WT yeast gro inh	SKKanGAS inh	Insulin prom up
O=C1Nc2ccc(Cl)cc2C12Nc1ccccc1-c1nnc(SCc3ccccc3F)nc1O2 (centres undefined)	-21	-1.6	i	69*	7	.
COc1ccc(S(=O)(=O)Cc2ccc(C(=O)NC3CCCCCC3)o2)cc1	.	.	.	.	2	.
C=CCn1c(=S)[nH]c2scc(-c3cccs3)c2c1=O	3	89*	i	34	19	-0.33
Cc1ccc(NC2=C(NC(=O)c3ccccc3)C(=O)c3ccccc3C2=O)cc1Cl	-1	-0.86	i	68*	74*	-0.31
CC(C)(C)C1CCC2(CC1)C(C#N)=C(SCC(=O)Nc1ccccc1)NC(=O)C2C#N (centres undefined)	-10	-2.1	i	35	68*	0.28
CCCCCCCCCCCNC(=O)c1ccoc1C	-6	0.029	i	76	-3	.
CCc1nc(C(N)=O)c2[nH]c(=O)n(-c3ccc(OC)cc3OC)c2n1	.	.	.	.	-2	.
O=C(N/N=C/c1ccc([N+](=O)[O-])o1)c1cc(-c2ccncc2)nc2ccccc12	-8	-0.18	i	-9	8	0.19
CCc1cccc2c(C(=O)COC(=O)/C=C/c3ccc(O)c(OC)c3)c[nH]c12	2	-1.3	i	11	51*	-0.38
COc1ccc(C(=O)Cc2cc3ccccc3oc2=O)cc1	.	.	.	.	6	.
CCCCC1CCC(c2nc(-c3cccnc3)no2)CC1 (centres undefined)	12	1.6	i	68*	16	.
CN(Cc1c(C(=O)N2CCc3ccccc3C2)nc2ccc(Cl)cn12)C(C1CC1)C1CC1	-2	-0.12	i	-2	13	-0.12
Cc1ccc(C)c(N2CCN(CCCNC(=O)Cn3cccc3C(=O)c3ccccc3)CC2)c1	.	-0.25	+	24	-2	.
COC(=O)c1ccc(NC(=O)CNc2ccccc2)cc1	13	-0.063	i	2	12	1.1
C/C(=N\NC(=O)Cc1ccccc1)c1ccc(Br)s1	.	.	.	.	-5	.
O=c1c2ccccc2nc(COc2ccccc2)n1/N=C/c1cc([N+](=O)[O-])ccc1O	3	-1.8	i	-6	76*	-0.18
CC1CCN(Cc2c(C(=O)N/N=C/c3cc(Br)ccc3O)nnn2-c2nonc2N)CC1	.	.	.	.	80*	.
Cc1ccc(F)cc1NC(=O)c1sc2ncn(CC(=O)N3CCN(c4ccccn4)CC3)c(=O)c2c1C	.	.	.	.	-4	.
Cn1ccnc1SCC(=O)Nc1ccc(Cl)cn1	-8	1.2	i	-1	7	0.09
COc1ccc(Cl)cc1NC(=O)COC(C)=O	19	0.4	i	-5	12	-0.25
O=C(Nc1nc2ccccc2n1CCN1CCOCC1)c1cn(-c2ccccc2)nc1-c1ccccc1	.	-1.2	+	34	85*	-0.23
CCOC(=O)C1CCN(c2nc(-c3ccc(C)cc3)nc3ccccc23)CC1	-1	0.85	i	71*	2	-0.46
O=C(CCCn1c(=S)[nH]c2cc3c(cc2c1=O)OCO3)N1CCN(c2ccccc2F)CC1	-8	-0.67	i	-3	14	-0.96
Cc1cc(N2CCN(C(c3ccccc3)c3ccc(Cl)cc3)CC2)n2ncnc2n1 (centres undefined)	.	-0.61	i	74*	9	-0.38
COc1ccc(/C=C2\Sc3ccc(C(=O)N4CCCC4)cc3N(C)C2=O)cc1OC	.	.	.	.	100*	.
